Test results as given in ChEMBL document CHEMBL1287748, “Design, synthesis and in vitro antimalarial evaluation of triazole-linked chalcone and dienone hybrid compounds” (Bioorg Med Chem, 2010).
pIC50: −log10 of the molar value.

Key:
Plasmodium falciparum [1] = assay: Antimalarial activity against chloroquine-resistant Plasmodium falciparum Dd2 after 48 hrs; type: functional, organism-based; details: Dd2, 48 h
Method in brief: (§1)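 P. falciparum asexual culture in RPMI 1640 with glucose, HEPES, hypoxanthine, 5% Albumax, bicarbonate and gentamicin, sorbitol-synchronized at ring stage when needed. DMSO stocks serially diluted twofold in medium and added to parasitized erythrocytes at 2% hematocrit. Incubation 48 h at 37 °C under 3% O2/4% CO2/93% N2. pLDH read-out with Malstat plus NBT/PES at 620 nm. Runs in duplicate on two occasions; IC50 fitted from dose–response curves.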

Plasmodium falciparum [2] = assay: Antimalarial activity against chloroquine-resistant Plasmodium falciparum W2 after 48 hrs by FACS analysis in presence of 10 % human serum; type: functional, organism-based; details: W2, 48 h
Method in brief: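 W2 parasites grown in standard medium containing 10% human serum. Growth inhibition assay as in earlier published work, with parasite development scored by flow cytometry (FACS).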

Plasmodium falciparum [3] = assay: Antimalarial activity against chloroquine-sensitive Plasmodium falciparum D10 after 48 hrs; type: functional, organism-based; details: D10, 48 h; method in brief: as §1
[4] = Inhibition of beta-hematin formation assessed as equivalents of drug relative to hematin; type: functional
Method in brief: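 Colorimetric assay quantifying a compound's inhibition of the conversion of hematin to beta-hematin. IC50 is expressed in equivalents of compound relative to hematin.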

SMILES | pIC50 (Plasmodium falciparum [1]) | pIC50 (Plasmodium falciparum [2]) | pIC50 (Plasmodium falciparum [3]) | IC50 [4]
C#CCOc1ccc(/C=C/C(C)=O)cc1OC | 5.12 | < 4.70 | 5.01 | –
COc1ccc(C(=O)/C=C/c2ccc(OCc3cn([C@H]4C[C@H](n5cc(C)c(=O)[nH]c5=O)O[C@@H]4CO)nn3)c(OC)c2)cc1 | 5.21 | 5.10 | 5.54 | –
COc1ccc(C(=O)/C=C/c2ccc(OCc3cn([C@H]4C[C@H](n5cc(C)c(=O)[nH]c5=O)O[C@@H]4CO)nn3)c(OC)c2)c(OC)c1 | 5.36 | 5.27 | 5.82 | –
COc1cc(/C=C/C(=O)c2ccc(OC)c(OC)c2OC)ccc1OCc1cn([C@H]2C[C@H](n3cc(C)c(=O)[nH]c3=O)O[C@@H]2CO)nn1 | 5.43 | 5.27 | 5.48 | –
COc1cc(/C=C/C(=O)c2ccc(OC)c(OC)c2OC)ccc1OCc1cn(-c2ccnc3cc(Cl)ccc23)nn1 | 6.40 | 6.22 | 6.40 | 0.2 equiv
COc1ccc(/C=C/C(=O)c2ccc(OCc3cn([C@H]4C[C@H](n5cc(C)c(=O)[nH]c5=O)O[C@@H]4CO)nn3)c(OC)c2)c(OC)c1 | 4.93 | 5.05 | 4.99 | –
COc1cc(C(=O)/C=C/c2ccc(OC)c(OC)c2OC)ccc1OCc1cn([C@H]2C[C@H](n3cc(C)c(=O)[nH]c3=O)O[C@@H]2CO)nn1 | 5.42 | 5.15 | 5.27 | –
COc1cc(C(=O)/C=C/c2ccc(Cl)cc2Cl)ccc1OCc1cn([C@H]2C[C@H](n3cc(C)c(=O)[nH]c3=O)O[C@@H]2CO)nn1 | 5.72 | 5.08 | 5.43 | –
COc1cc(C(=O)/C=C/c2ccc(F)cc2)ccc1OCc1cn([C@H]2C[C@H](n3cc(C)c(=O)[nH]c3=O)O[C@@H]2CO)nn1 | 5.21 | 5.18 | 5.14 | –
COc1cc(C(=O)/C=C/c2ccc(F)cc2F)ccc1OCc1cn([C@H]2C[C@H](n3cc(C)c(=O)[nH]c3=O)O[C@@H]2CO)nn1 | 5.32 | 5.15 | 5.41 | –
COc1cc(C(=O)/C=C/c2ccc(OC)c(OC)c2OC)ccc1OCc1cn(-c2ccnc3cc(Cl)ccc23)nn1 | 6.52 | 6.30 | 6.52 | 4.1 equiv
COc1ccc(/C=C/C(=O)/C=C/c2ccc(OCc3cn([C@H]4C[C@H](n5cc(C)c(=O)[nH]c5=O)O[C@@H]4CO)nn3)c(OC)c2)cc1 | 5.82 | 4.74 | 5.55 | –
COc1ccc(/C=C/C(=O)/C=C/c2ccc(OCc3cn([C@H]4C[C@H](n5cc(C)c(=O)[nH]c5=O)O[C@@H]4CO)nn3)c(OC)c2)c(OC)c1 | 5.92 | 4.84 | 5.89 | –
COc1cc(/C=C/C(=O)/C=C/c2ccc(OC)c(OC)c2OC)ccc1OCc1cn([C@H]2C[C@H](n3cc(C)c(=O)[nH]c3=O)O[C@@H]2CO)nn1 | 5.62 | 5.08 | 5.89 | –
COc1cc(/C=C/C(=O)/C=C/c2ccc(Cl)cc2Cl)ccc1OCc1cn([C@H]2C[C@H](n3cc(C)c(=O)[nH]c3=O)O[C@@H]2CO)nn1 | 5.77 | 5.04 | 5.85 | –
COc1cc(/C=C/C(=O)/C=C/c2ccc(F)cc2)ccc1OCc1cn([C@H]2C[C@H](n3cc(C)c(=O)[nH]c3=O)O[C@@H]2CO)nn1 | 5.59 | – | 5.77 | –
COc1cc(/C=C/C(=O)/C=C/c2ccc(F)cc2F)ccc1OCc1cn([C@H]2C[C@H](n3cc(C)c(=O)[nH]c3=O)O[C@@H]2CO)nn1 | 5.77 | 4.91 | 5.85 | –
COc1ccc(/C=C/C(=O)/C=C/c2ccc(OCc3cn(-c4ccnc5cc(Cl)ccc45)nn3)c(OC)c2)c(OC)c1 | 5.19 | < 4.70 | 5.29 | –
COc1cc(/C=C/C(=O)/C=C/c2ccc(OC)c(OC)c2OC)ccc1OCc1cn(-c2ccnc3cc(Cl)ccc23)nn1 | 5.68 | 4.73 | 5.60 | –
COc1cc(/C=C/C(C)=O)ccc1OCc1cn(-c2ccnc3cc(Cl)ccc23)nn1 | 6.15 | – | 6.10 | –
COc1ccc(/C=C/C(=O)/C=C/c2ccc(OCc3cn(-c4ccnc5cc(Cl)ccc45)nn3)c(OC)c2)cc1 | 5.68 | 5.28 | 5.52 | –
COc1cc(/C=C/C(=O)/C=C/c2ccc(Cl)cc2Cl)ccc1OCc1cn(-c2ccnc3cc(Cl)ccc23)nn1 | 4.77 | < 4.70 | 4.72 | –
COc1cc(/C=C/C(=O)/C=C/c2ccc(F)cc2)ccc1OCc1cn(-c2ccnc3cc(Cl)ccc23)nn1 | 5.03 | < 4.70 | 5.03 | –
COc1cc(/C=C/C(=O)/C=C/c2ccc(F)cc2F)ccc1OCc1cn(-c2ccnc3cc(Cl)ccc23)nn1 | 5.19 | < 4.70 | 4.99 | –
Clc1ccc2c(-n3cc(COc4ccccc4)nn3)ccnc2c1 | < 4.70 | – | < 4.70 | –

SMILES | pIC50 (Plasmodium falciparum [1]) | pIC50 (Plasmodium falciparum [2]) | pIC50 (Plasmodium falciparum [3]) | IC50 [4]
COc1cc(C=O)ccc1OCc1cn(-c2ccnc3cc(Cl)ccc23)nn1 | < 4.70 | – | < 4.70 | –
C#CCOc1ccc(C(=O)/C=C/c2ccc(Cl)cc2Cl)cc1OC | 5.55 | 5.30 | 5.48 | –
C#CCOc1ccc(C(=O)/C=C/c2ccc(F)cc2)cc1OC | 5.11 | < 4.70 | 5.14 | –
C#CCOc1ccc(C(=O)/C=C/c2ccc(F)cc2F)cc1OC | 5.28 | 5.03 | < 4.70 | –
C#CCOc1ccc(/C=C/C(=O)/C=C/c2ccc(OC)cc2)cc1OC | 4.97 | < 4.70 | 4.93 | –
C#CCOc1ccc(/C=C/C(=O)/C=C/c2ccc(OC)cc2OC)cc1OC | 5.40 | 4.72 | 5.27 | –
C#CCOc1ccc(/C=C/C(=O)/C=C/c2ccc(OC)c(OC)c2OC)cc1OC | 5.85 | 5.04 | 6.05 | –
C#CCOc1ccc(/C=C/C(=O)/C=C/c2ccc(Cl)cc2Cl)cc1OC | 5.05 | < 4.70 | 5.04 | –
C#CCOc1ccc(/C=C/C(=O)/C=C/c2ccc(F)cc2)cc1OC | 5.19 | 4.67 | 5.01 | –
C#CCOc1ccc(/C=C/C(=O)/C=C/c2ccc(F)cc2F)cc1OC | 5.03 | < 4.70 | 4.92 | –
COc1ccc(C(=O)/C=C/c2ccc(OCc3cn(-c4ccnc5cc(Cl)ccc45)nn3)c(OC)c2)cc1 | 5.66 | 5.30 | 6.22 | –
COc1ccc(C(=O)/C=C/c2ccc(OCc3cn(-c4ccnc5cc(Cl)ccc45)nn3)c(OC)c2)c(OC)c1 | 7.15 | 7.05 | 7.40 | 1.6 equiv
COc1ccc(/C=C/C(=O)c2ccc(OCc3cn(-c4ccnc5cc(Cl)ccc45)nn3)c(OC)c2)c(OC)c1 | 4.93 | 5.18 | 5.28 | Not Active
COc1cc(C(=O)/C=C/c2ccc(Cl)cc2Cl)ccc1OCc1cn(-c2ccnc3cc(Cl)ccc23)nn1 | 5.72 | 4.94 | 5.22 | –
COc1cc(C(=O)/C=C/c2ccc(F)cc2)ccc1OCc1cn(-c2ccnc3cc(Cl)ccc23)nn1 | 5.80 | 5.16 | 5.13 | 4.8 equiv
COc1cc(C(=O)/C=C/c2ccc(F)cc2F)ccc1OCc1cn(-c2ccnc3cc(Cl)ccc23)nn1 | 5.68 | 4.97 | 5.39 | 1.6 equiv
COc1cc(/C=C/C(C)=O)ccc1OCc1cn([C@H]2C[C@H](n3cc(C)c(=O)[nH]c3=O)O[C@@H]2CO)nn1 | 4.79 | – | 4.92 | –
[N-]=[N+]=Nc1ccnc2cc(Cl)ccc12 | < 4.70 | < 4.70 | < 4.70 | –
C#CCOc1ccc(/C=C/C(=O)c2ccc(OC)cc2OC)cc1OC | 5.37 | – | – | 0.5 equiv
C#CCOc1ccc(/C=C/C(=O)c2ccc(OC)cc2)cc1OC | 4.87 | – | – | –
C#CCOc1ccc(/C=C/C(=O)c2ccc(OC)c(OC)c2OC)cc1OC | 5.55 | – | – | –
C#CCOc1ccc(C(=O)/C=C/c2ccc(OC)c(OC)c2OC)cc1OC | 5.62 | – | – | –
C#CCOc1ccc(C(=O)/C=C/c2ccc(OC)cc2OC)cc1OC | 4.84 | – | < 4.70 | –
CCN(CC)CCCC(C)Nc1ccnc2cc(Cl)ccc12 (stereo unspecified) [CHLOROQUINE] | – | – | – | 1.91 equiv
Cc1cn([C@H]2C[C@H](N=[N+]=[N-])[C@@H](CO)O2)c(=O)[nH]c1=O [ZIDOVUDINE] | < 4.70 | < 4.70 | < 4.70 | –
